Reference: ChEMBL document CHEMBL1122527, “Design, synthesis, and testing of potential antisickling agents. 5. Disubstituted benzoic acids designed for the donor site and proline salicylates designed for the acceptor site” (J Med Chem, 1984)

Experiments:
[1] = Evaluated for antisickling activity, and initial HbS concentration was reported, values from different experiments (no. of runs=1); assay type: functional
Method in brief: (§1)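 Hofrichter-type antigelling assay: the compound was made up as its sodium salt (0.18 M stock) in 0.15 M phosphate buffer, pH 7.4, with sodium bicarbonate. It was diluted with buffer and added to HbS (about 35 g % in 0.15 M phosphate), then dithionite (1.06 M stock) was added and the EPR tubes were sealed. Final drug levels were 5, 10, 20 and 40 mM. Initial HbS (g/dL) is the level after drug and dithionite addition, the same in all six tubes of a run.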

[2] = Control value of dHbS(no. of runs=1); assay type: functional
Method in brief: (§2)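 Deoxy-HbS control tube with buffer in place of the compound: HbS in 0.15 M phosphate was deoxygenated with dithionite (1.06 M stock) in a sealed EPR tube. It was spun with each run's set of six tubes, alongside four drug tubes and a 40 mM phenylalanine standard. The value is the HbS solubility in g/dL, used as the denominator of the solubility ratio.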

[3] = Evaluated for antisickling activity, and ratio was calculated as solubility HbS (g/dL) / solubility HbS control(g/dL) at a concentration of 10 mM; assay type: functional
Method in brief: (§3)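 Hofrichter-type antigelling assay. Acids were dissolved as sodium salts (sodium bicarbonate) at 0.18 M stock in 0.15 M phosphate, pH 7.4. Aliquots went into HbS (stock around 35 g%) with dithionite as deoxygenant; EPR tubes were sealed and spun. Final drug was 5, 10, 20 and 40 mM. Each six-tube run held a buffer-only deoxy-HbS control and a 40 mM phenylalanine standard. Ratio = soluble HbS with drug / control (g/dL).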

[4] = Evaluated for antisickling activity, and ratio was calculated as solubility HbS (g/dL) / solubility HbS control(g/dL) at a concentration of 20 mM; assay type: functional; method in brief: as §3
[5] = Evaluated for antisickling activity, and ratio was calculated as solubility HbS (g/dL) / solubility HbS control(g/dL) at a concentration of 5 mM; assay type: functional; method in brief: as §3
[6] = Evaluated for antisickling activity, and ratio was calculated as solubility HbS compound (g/dL) / solubility HbS control(g/dL) at a concentration of 40 mM; assay type: functional; method in brief: as §3
[7] = Evaluated for antisickling activity, and initial HbS concentration was reported, values from different experiments (no. of runs=2); assay type: functional; method in brief: as §1
[8] = Control value of dHbS(no. of runs=2); assay type: functional; method in brief: as §2
[9] = Compound was evaluated for antisickling activity, and initial HbS concentration was reported, values from different experiments (no. of runs=1); assay type: functional; method in brief: as §1
[10] = Compound was evaluated for antisickling activity, and initial HbS concentration was reported, values from different experiments (no. of runs=3); assay type: functional; method in brief: as §1
[11] = Control value of dHbS(no. of runs=3); assay type: functional; method in brief: as §2
[12] = Compound was evaluated for antisickling activity, and ratio was calculated as solubility HbS compound (g/dL) / solubility HbS control(g/dL) at a concentration of 40 mM (for 173 assays); assay type: functional
Method in brief: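 Phenylalanine reference standard at 40 mM, included in every six-tube set of the sealed-tube dithionite-deoxygenated HbS sedimentation solubility assay, pH 7.4 phosphate. Ratio = soluble HbS with Phe / soluble HbS in the buffer control (g/dL). Reported as mean and standard deviation over 173 assays.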

[13] = Control value of dHbS (no. of runs=1); assay type: functional; method in brief: as §2
[14] = Compound was evaluated for antisickling activity, and initial HbS concentration was reported, values from different experiments (no. of runs=1)
[15] = Control value of dHbS (no. of runs=2); assay type: functional; method in brief: as §2

CCCCCCCC(=O)Nc1cc(OCC(=O)O)cc(C(=O)O)c1
Concentration [1]: 24.3 g/dL | Control value [2]: 16.3 g/dL | Ratio [3]: 1.1 | Ratio [4]: 1.23 | Ratio [5]: 1.04 | Ratio [6]: 1.43

CC(C)(C)C(=O)N1CCCC1C(=O)O (stereo unspecified)
Concentration [1]: 22.9 g/dL | Control value [2]: 16.1 g/dL | Ratio [3]: 1.05 | Ratio [4]: 1.05 | Ratio [5]: 1.03 | Ratio [6]: 1.07

O=C(O)c1ccccc1OC(=O)C1CCCN1C(=O)c1ccccc1 (stereo unspecified)
Concentration [7]: 24.5 g/dL | Control value [8]: 17.2 g/dL | Ratio [3]: 1 | Ratio [4]: 1.01 | Ratio [5]: 0.999 | Ratio [6]: 1.03

CCC(=O)Nc1cc(OCC(=O)O)cc(C(=O)O)c1
Concentration [1]: 24.3 g/dL | Control value [2]: 16.6 g/dL | Ratio [3]: 1.03 | Ratio [4]: 1.07 | Ratio [5]: 1 | Ratio [6]: 1.15

O=C(O)c1ccccc1OC(=O)C1CCCN1C(=O)Cc1ccccc1 (stereo unspecified)
Concentration [1]: 24.6 g/dL | Control value [2]: 17.1 g/dL | Ratio [3]: 1.03 | Ratio [4]: 1.05 | Ratio [5]: 1.03 | Ratio [6]: 1.15

O=C(O)c1ccccc1OC(=O)C1CCCN1C(=O)CCc1ccccc1 (stereo unspecified)
Concentration [9]: 23.4 g/dL | Ratio [3]: 0.988 | Ratio [4]: 0.983 | Ratio [6]: 0.951

O=C(O)COc1cc(NC(=O)c2ccccc2)cc(C(=O)O)c1
Concentration [7]: 23.8 g/dL | Control value [8]: 17.4 g/dL | Ratio [3]: 1.09 | Ratio [4]: 1.16 | Ratio [5]: 1.06 | Ratio [6]: 1.37

O=C(O)COc1cc(NC(=O)c2ccc(Br)cc2)cc(C(=O)O)c1
Concentration [1]: 24 g/dL | Control value [2]: 17.4 g/dL | Ratio [3]: 1.08 | Ratio [4]: 1.24 | Ratio [5]: 1.02 | Ratio [6]: 1.32

O=C(O)COc1cc(NC(=O)c2ccc(Cl)c(Cl)c2)cc(C(=O)O)c1
Concentration [10]: 24.8 g/dL | Control value [11]: 16.9 g/dL | Ratio [3]: 1.19 | Ratio [4]: 1.35 | Ratio [5]: 1.09 | Ratio [6]: 1.45

CC(C)(Oc1ccc(CCNC(=O)c2ccc(Cl)cc2)cc1)C(=O)O
Concentration [10]: 24.8 g/dL | Control value [11]: 18.2 g/dL | Ratio [3]: 0.932 | Ratio [4]: 0.981 | Ratio [5]: 0.954 | Ratio [6]: 1.2

N[C@@H](Cc1ccccc1)C(=O)O
Concentration [7]: 24.5 g/dL | Control value [8]: 17.3 g/dL | Ratio [12]: 1.18 | Ratio [3]: 1.05 | Ratio [4]: 1.09 | Ratio [5]: 1.04 | Ratio [6]: 1.18

CC(C)(C)C(=O)N1CCCC1C(=O)Oc1ccccc1C(=O)O (stereo unspecified)
Concentration [1]: 22.9 g/dL | Control value [2]: 16.5 g/dL | Ratio [3]: 1 | Ratio [4]: 1.03 | Ratio [5]: 0.993 | Ratio [6]: 1.08

CC(C)(C)CC(=O)N1CCCC1C(=O)Oc1ccccc1C(=O)O (stereo unspecified)
Concentration [7]: 28.3 g/dL | Control value [8]: 17.6 g/dL | Ratio [3]: 1.02 | Ratio [4]: 0.995 | Ratio [5]: 0.991 | Ratio [6]: 1.05

O=C(O)COc1cc(NC(=O)c2ccc(Cl)cc2)cc(C(=O)O)c1
Control value [13]: 17.1 g/dL | Ratio [3]: 1.16 | Ratio [4]: 1.34 | Ratio [5]: 1.07 | Ratio [6]: 1.38 | Concentration [14]: 24 g/dL

O=C(O)C1CCCN1C(=O)Cc1ccccc1 (stereo unspecified)
Concentration [7]: 24.5 g/dL | Control value [15]: 17.6 g/dL | Ratio [3]: 1.01 | Ratio [4]: 1.06 | Ratio [5]: 1 | Ratio [6]: 1.13

O=C(O)c1ccccc1OC(=O)C1CCCN1C(=O)COc1ccccc1 (stereo unspecified)
Concentration [1]: 24 g/dL | Control value [2]: 17.1 g/dL | Ratio [3]: 1.02 | Ratio [4]: 1.02 | Ratio [5]: 0.987 | Ratio [6]: 1.08

O=C(O)c1ccccc1OC(=O)C1CCCN1C(=O)CCC(O)c1ccccc1 (stereo unspecified)
Concentration [7]: 24.5 g/dL | Control value [8]: 17.6 g/dL | Ratio [3]: 0.98 | Ratio [4]: 1 | Ratio [5]: 0.99 | Ratio [6]: 1.15
